ChEMBL document CHEMBL2150963, “Anthraquinones from a marine-derived Streptomyces spinoverrucosus” (J Nat Prod, 2012)
Activity calls are given as the source filed them. The rule behind the calls is not given here.

Columns and labels:
Calu-3 = assay: Cytotoxicity against human Calu3 cells after 96 hrs by Cell Titer Glo assay; assay type: functional, cell-based; settings: Calu-3, 96 h
How it was run: (§1)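 Cells were grown in RPMI/L-glutamine with penicillin 1000 U/ml, streptomycin 1 mg/mL and 5% FBS, humidified, at 37 °C and 5% CO2. They were seeded in 384-well plates at 750 (Calu-3) or 500 (H2887) cells/well and left overnight. Compounds in DMSO were added at 50 μM to 1 nM final, with 0.5% DMSO final. After 96 h, CellTiter-Glo was added, plates sat 10 min at room temperature, and luminescence was normalized to DMSO-only wells.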

[1] = Cytotoxicity against human NCI-H2887 cells after 96 hrs by Cell Titer Glo assay; assay type: functional, cell-based; settings: NCI-H2887, 96 h; how it was run: as §1
C127 [2] = assay: Epigenetic modulation in mouse C127 cells expressing CMV promoter assessed as induction of GFP expression at 10 uM after 24 hrs by LDR assay
C127 [3] = assay: Epigenetic modulation in mouse C127 cells expressing CMV promoter assessed as induction of GFP expression at 1 uM after 24 hrs by LDR assay

| SMILES | IC50 (Calu-3) [µM] | IC50 [1] [µM] | Activity (C127 [2]) | Activity (C127 [3]) |
| --- | --- | --- | --- | --- |
| Cc1c(O)c(CCC(C)C)c2c3c1OC(C)(C)N=C3c1cccc(O)c1C2=O | > 50 | > 50 |  |  |
| Cc1cc2c(c(O)c1C(=O)CCC(C)C)C(=O)c1c(O)cccc1C2=O [GALVAQUINONE A] | > 50 | > 50 | Active |  |
| Cc1c(O)c2c(c(O)c1C(=O)CCC(C)C)C(=O)c1c(O)cccc1C2=O [GALVAQUINONE B] | 12.2 | 5 | Active | Active |
| Cc1c(O)c(C(=O)CC(C)C)c2c(c1O)C(=O)c1cccc(O)c1C2=O [GALVAQUINONE C] | > 50 | > 50 |  |  |
| Cc1cc(O)c2c(c1O)C(=O)c1cccc(O)c1C2=O [ISLANDICIN] | > 50 | > 50 |  |  |
| Cc1c(O)c(CCC(C)C)c2c(c1O)C(=O)c1cccc(O)c1C2=O [LUPINACIDIN A] | 8.8 | 3.1 |  |  |
